Experimental data as given in ChEMBL document CHEMBL4665843, “Automated Design of Macrocycles for Therapeutic Applications: From Small Molecules to Peptides and Proteins” (J Med Chem, 2020).
Residues, ends and D or L forms follow the SMILES beside them.

How the values were obtained:
[1] = target: Glucagon-like peptide 1 receptor (Homo sapiens, UniProt P43220); assay: Agonist activity at human GLP-1 receptor expressed in HEK293 cells assessed as induction of cAMP accumulation incubated for 30 mins by HTRF assay; type: functional, cell-based
Sequence of Glucagon-like peptide 1 receptor (P43220 whole entry): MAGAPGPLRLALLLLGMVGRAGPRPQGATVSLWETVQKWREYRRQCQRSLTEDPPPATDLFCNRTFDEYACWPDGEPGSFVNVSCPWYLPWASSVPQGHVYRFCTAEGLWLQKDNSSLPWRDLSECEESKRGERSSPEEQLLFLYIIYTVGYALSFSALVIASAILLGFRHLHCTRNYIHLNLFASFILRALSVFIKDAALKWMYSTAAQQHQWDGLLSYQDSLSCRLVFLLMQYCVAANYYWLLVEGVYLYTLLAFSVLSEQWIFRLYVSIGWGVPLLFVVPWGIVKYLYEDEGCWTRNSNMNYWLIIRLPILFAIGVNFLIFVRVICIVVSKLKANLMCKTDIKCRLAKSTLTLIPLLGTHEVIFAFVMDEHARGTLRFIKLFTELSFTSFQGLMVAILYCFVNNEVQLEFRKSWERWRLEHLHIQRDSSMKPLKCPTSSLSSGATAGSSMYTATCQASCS
Method in brief: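 HEK-293 cells stably expressing human receptor, grown in DMEM/10% FBS, frozen, thawed and washed in HBSS/20 mM HEPES/0.1% HSA; resuspended with 2 mM IBMX. 5000 cells/well incubated with peptide 30 min at room temperature; cAMP by HTRF kit, 1 h with reagents in lysis buffer, 665/620 nm fluorescence ratio.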

Glucagon receptor = Glucagon receptor (Homo sapiens, UniProt P47871); assay: Agonist activity at human glucagon receptor expressed in HEK293 cells assessed as induction of cAMP accumulation incubated for 30 mins by HTRF assay; type: functional, cell-based
Sequence of Glucagon receptor (P47871 whole entry): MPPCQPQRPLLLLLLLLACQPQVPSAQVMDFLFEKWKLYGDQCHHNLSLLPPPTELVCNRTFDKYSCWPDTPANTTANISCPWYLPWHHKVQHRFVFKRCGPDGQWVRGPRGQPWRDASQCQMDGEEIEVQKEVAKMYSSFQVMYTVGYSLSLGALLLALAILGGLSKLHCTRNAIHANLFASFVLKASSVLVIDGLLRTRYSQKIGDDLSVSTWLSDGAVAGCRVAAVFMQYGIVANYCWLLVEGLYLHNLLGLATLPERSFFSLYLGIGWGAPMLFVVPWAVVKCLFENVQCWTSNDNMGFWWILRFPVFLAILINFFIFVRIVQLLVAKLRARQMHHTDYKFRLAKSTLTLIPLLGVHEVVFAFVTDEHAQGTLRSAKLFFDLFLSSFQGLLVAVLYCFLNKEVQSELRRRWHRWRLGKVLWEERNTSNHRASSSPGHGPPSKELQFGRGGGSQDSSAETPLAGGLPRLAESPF

SMILES	EC50 [1] [nM]	EC50 (Glucagon receptor) [nM]
CC[C@H](C)[C@H](NC(=O)[C@H](Cc1ccccc1)NC(=O)[C@H](CC(=O)O)NC(=O)[C@H](CCC(N)=O)NC(=O)[C@H](C)NC(=O)[C@H](CCCNC(=N)N)NC(=O)[C@H](CCCNC(=N)N)NC(=O)[C@H](CO)NC(=O)[C@H](CC(=O)O)NC(=O)[C@H](CCSC)NC(=O)[C@H](CCC(N)=O)NC(=O)[C@H](CCCCN)NC(=O)[C@H](CO)NC(=O)[C@H](CC(C)C)NC(=O)[C@H](CC(=O)O)NC(=O)[C@H](CO)NC(=O)[C@@H](NC(=O)[C@H](Cc1ccccc1)NC(=O)[C@@H](NC(=O)CNC(=O)[C@H](CCC(N)=O)NC(=O)[C@@H](CO)NC(=O)[C@@H](N)Cc1cnc[nH]1)[C@@H](C)O)[C@@H](C)O)C(=O)N[C@@H](CCC(=O)O)C(=O)N[C@@H](Cc1c[nH]c2ccccc12)C(=O)N[C@@H](CC(C)C)C(=O)N[C@@H](CCCCN)C(=O)N[C@@H](CC(N)=O)C(=O)NCC(=O)NCC(=O)N1CCC[C@H]1C(=O)N[C@@H](CO)C(=O)N[C@@H](CO)C(=O)NCC(=O)N[C@@H](C)C(=O)N1CCC[C@H]1C(=O)N1CCC[C@H]1C(=O)N1CCC[C@H]1C(=O)N[C@@H](CO)C(N)=O	0.0754	0.122
CC[C@H](C)[C@H](NC(=O)[C@H](Cc1ccccc1)NC(=O)[C@H](CC(=O)O)NC(=O)[C@H](CCC(N)=O)NC(=O)[C@H](C)NC(=O)[C@H](CCCNC(=N)N)NC(=O)[C@H](CCCNC(=N)N)NC(=O)[C@H](CO)NC(=O)[C@H](CC(=O)O)NC(=O)[C@H](CCSC)NC(=O)[C@H](CCC(N)=O)NC(=O)[C@H](CCCCN)NC(=O)[C@H](CO)NC(=O)[C@H](CC(C)C)NC(=O)[C@H](CC(=O)O)NC(=O)[C@H](CO)NC(=O)[C@@H](NC(=O)[C@H](Cc1ccccc1)NC(=O)[C@@H](NC(=O)CNC(=O)[C@H](CCC(N)=O)NC(=O)[C@@H](CO)NC(=O)[C@@H](N)Cc1cnc[nH]1)[C@@H](C)O)[C@@H](C)O)C(=O)N[C@@H](CCC(=O)O)C(=O)N[C@@H](Cc1c[nH]c2ccccc12)C(=O)N[C@@H](CC(C)C)C(=O)N[C@@H](CCCCN)C(=O)N[C@H]1CCCCNC(=O)CC[C@@H](C(=O)NCC(=O)N[C@@H](C)C(=O)N2CCC[C@H]2C(=O)N2CCC[C@H]2C(=O)N2CCC[C@H]2C(=O)N[C@@H](CO)C(N)=O)NC(=O)[C@H](CO)NC(=O)[C@@H]2CCCN2C(=O)CNC(=O)CNC1=O	0.00813	0.0596
CC[C@H](C)[C@H](NC(=O)[C@H](Cc1ccccc1)NC(=O)[C@H](CC(=O)O)NC(=O)[C@H](CCC(N)=O)NC(=O)[C@H](C)NC(=O)[C@]1(C)CCC/C=C\CCC[C@](C)(NC(=O)[C@H](CCC(N)=O)NC(=O)[C@H](CCCCN)NC(=O)[C@H](CO)NC(=O)[C@H](CC(C)C)NC(=O)[C@H](CC(=O)O)NC(=O)[C@H](CO)NC(=O)[C@@H](NC(=O)[C@H](Cc2ccccc2)NC(=O)[C@@H](NC(=O)CNC(=O)[C@H](CCC(N)=O)NC(=O)[C@@H](CO)NC(=O)[C@@H](N)Cc2cnc[nH]2)[C@@H](C)O)[C@@H](C)O)C(=O)N[C@@H](CC(=O)O)C(=O)N[C@@H](CO)C(=O)N[C@@H](CCCNC(=N)N)C(=O)N1)C(=O)N[C@@H](CCC(=O)O)C(=O)N[C@@H](Cc1c[nH]c2ccccc12)C(=O)N[C@@H](CC(C)C)C(=O)N[C@@H](CCCCN)C(=O)N[C@@H](CC(N)=O)C(=O)NCC(=O)NCC(=O)N1CCC[C@H]1C(=O)N[C@@H](CO)C(=O)N[C@@H](CO)C(=O)NCC(=O)N[C@@H](C)C(=O)N1CCC[C@H]1C(=O)N1CCC[C@H]1C(=O)N1CCC[C@H]1C(=O)N[C@@H](CO)C(N)=O	0.0012	8.43
CC[C@H](C)[C@H](NC(=O)[C@H](Cc1ccccc1)NC(=O)[C@H](CC(=O)O)NC(=O)[C@H](CCC(N)=O)NC(=O)[C@H](C)NC(=O)[C@]1(C)CCC/C=C/CCC[C@](C)(NC(=O)[C@H](CCC(N)=O)NC(=O)[C@H](CCCCN)NC(=O)[C@H](CO)NC(=O)[C@H](CC(C)C)NC(=O)[C@H](CC(=O)O)NC(=O)[C@H](CO)NC(=O)[C@@H](NC(=O)[C@H](Cc2ccccc2)NC(=O)[C@@H](NC(=O)CNC(=O)[C@H](CCC(N)=O)NC(=O)[C@H](CO)NC(=O)[C@@H](N)Cc2cnc[nH]2)[C@@H](C)O)[C@@H](C)O)C(=O)N[C@@H](CC(=O)O)C(=O)N[C@@H](CO)C(=O)N[C@@H](CCCNC(=N)N)C(=O)N1)C(=O)N[C@@H](CCC(=O)O)C(=O)N[C@@H](Cc1c[nH]c2ccccc12)C(=O)N[C@@H](CC(C)C)C(=O)N[C@@H](CCCCN)C(=O)N[C@@H](CC(N)=O)C(=O)NCC(=O)NCC(=O)N1CCC[C@H]1C(=O)N[C@@H](CO)C(=O)N[C@@H](CO)C(=O)NCC(=O)N[C@@H](C)C(=O)N1CCC[C@H]1C(=O)N1CCC[C@H]1C(=O)N1CCC[C@H]1C(=O)N[C@@H](CO)C(N)=O	0.0004	0.369
CC[C@H](C)[C@H](NC(=O)[C@H](Cc1ccccc1)NC(=O)[C@H](CC(=O)O)NC(=O)[C@@H]1CCC(=O)NCCCC[C@H](NC(=O)[C@H](CC(=O)O)NC(=O)[C@H](CCSC)NC(=O)[C@H](CCC(N)=O)NC(=O)[C@H](CCCCN)NC(=O)[C@H](CO)NC(=O)[C@H](CC(C)C)NC(=O)[C@H](CC(=O)O)NC(=O)[C@H](CO)NC(=O)[C@@H](NC(=O)[C@H](Cc2ccccc2)NC(=O)[C@@H](NC(=O)CNC(=O)[C@H](CCC(N)=O)NC(=O)[C@@H](CO)NC(=O)[C@@H](N)Cc2cnc[nH]2)[C@@H](C)O)[C@@H](C)O)C(=O)N[C@@H](CCCNC(=N)N)C(=O)N[C@@H](CCCNC(=N)N)C(=O)N[C@@H](C)C(=O)N1)C(=O)N[C@@H](CCC(=O)O)C(=O)N[C@@H](Cc1c[nH]c2ccccc12)C(=O)N[C@@H](CC(C)C)C(=O)N[C@@H](CCCCN)C(=O)N[C@@H](CC(N)=O)C(=O)NCC(=O)NCC(=O)N1CCC[C@H]1C(=O)N[C@@H](CO)C(=O)N[C@@H](CO)C(=O)NCC(=O)N[C@@H](C)C(=O)N1CCC[C@H]1C(=O)N1CCC[C@H]1C(=O)N1CCC[C@H]1C(=O)N[C@@H](CO)C(N)=O	0.0064	0.0078
CC[C@H](C)[C@@H]1NC(=O)[C@H](Cc2ccccc2)NC(=O)[C@@H](NC(=O)[C@H](CCC(N)=O)NC(=O)[C@H](C)NC(=O)[C@H](CCCNC(=N)N)NC(=O)[C@H](CCCNC(=N)N)NC(=O)[C@H](CO)NC(=O)[C@H](CC(=O)O)NC(=O)[C@H](CCSC)NC(=O)[C@H](CCC(N)=O)NC(=O)[C@H](CCCCN)NC(=O)[C@H](CO)NC(=O)[C@H](CC(C)C)NC(=O)[C@H](CC(=O)O)NC(=O)[C@H](CO)NC(=O)[C@@H](NC(=O)[C@H](Cc2ccccc2)NC(=O)[C@@H](NC(=O)CNC(=O)[C@H](CCC(N)=O)NC(=O)[C@H](CO)NC(=O)[C@@H](N)Cc2cnc[nH]2)[C@@H](C)O)[C@@H](C)O)CSCc2cc3cc(c2)CSC[C@@H](C(=O)N2CCC[C@H]2C(=O)N2CCC[C@H]2C(=O)N2CCC[C@H]2C(=O)N[C@@H](CO)C(N)=O)NC(=O)CNC(=O)[C@H](CO)NC(=O)[C@@H](CO)NC(=O)[C@@H]2CCCN2C(=O)CNC(=O)CNC(=O)[C@H](CSC3)NC(=O)[C@H](CCCCN)NC(=O)[C@H](CC(C)C)NC(=O)[C@H](Cc2c[nH]c3ccccc23)NC(=O)[C@H](CCC(=O)O)NC1=O	0.194	0.578
CC[C@H](C)[C@H](NC(=O)[C@H](Cc1ccccc1)NC(=O)[C@H](CC(=O)O)NC(=O)[C@H](CCC(N)=O)NC(=O)[C@H](C)NC(=O)[C@H](CCCNC(=N)N)NC(=O)[C@H](CCCNC(=N)N)NC(=O)[C@H](CO)NC(=O)[C@H](CC(=O)O)NC(=O)[C@@H]1CCC(=O)NCCCC[C@H](NC(=O)[C@H](CC(=O)O)NC(=O)[C@H](CO)NC(=O)[C@@H](NC(=O)[C@H](Cc2ccccc2)NC(=O)[C@@H](NC(=O)CNC(=O)[C@H](CCC(N)=O)NC(=O)[C@H](CO)NC(=O)[C@@H](N)Cc2cnc[nH]2)[C@@H](C)O)[C@@H](C)O)C(=O)N[C@@H](CO)C(=O)N[C@@H](CCCCN)C(=O)N[C@@H](CCC(N)=O)C(=O)N1)C(=O)N[C@@H](CCC(=O)O)C(=O)N[C@@H](Cc1c[nH]c2ccccc12)C(=O)N[C@@H](CC(C)C)C(=O)N[C@@H](CCCCN)C(=O)N[C@@H](CC(N)=O)C(=O)NCC(=O)NCC(=O)N1CCC[C@H]1C(=O)N[C@@H](CO)C(=O)N[C@@H](CO)C(=O)NCC(=O)N[C@@H](C)C(=O)N1CCC[C@H]1C(=O)N1CCC[C@H]1C(=O)N1CCC[C@H]1C(=O)N[C@@H](CO)C(N)=O (HELM PEPTIDE1{H.S.Q.G.T.F.T.S.D.K.S.K.Q.E.D.S.R.R.A.Q.D.F.I.E.W.L.K.N.G.G.P.S.S.G.A.P.P.P.S.[am]}$PEPTIDE1,PEPTIDE1,10:R3-14:R3$$$V2.0)	0.0475	–
CC[C@H](C)[C@@H]1NC(=O)[C@H](Cc2ccccc2)NC(=O)[C@@H](NC(=O)[C@H](CCC(N)=O)NC(=O)[C@H](C)NC(=O)[C@H](CCCNC(=N)N)NC(=O)[C@H](CCCNC(=N)N)NC(=O)[C@H](CO)NC(=O)[C@H](CC(=O)O)NC(=O)[C@H](CCSC)NC(=O)[C@H](CCC(N)=O)NC(=O)[C@H](CCCCN)NC(=O)[C@H](CO)NC(=O)[C@H](CC(C)C)NC(=O)[C@H](CC(=O)O)NC(=O)[C@H](CO)NC(=O)[C@@H](NC(=O)[C@H](Cc2ccccc2)NC(=O)[C@@H](NC(=O)CNC(=O)[C@H](CCC(N)=O)NC(=O)[C@H](CO)NC(=O)[C@@H](N)Cc2cnc[nH]2)[C@@H](C)O)[C@@H](C)O)CSCc2cccc(c2)CSC[C@@H](C(=O)N2CCC[C@H]2C(=O)N2CCC[C@H]2C(=O)N2CCC[C@H]2C(=O)N[C@@H](CO)C(N)=O)NC(=O)CNC(=O)[C@H](CO)NC(=O)[C@H](CO)NC(=O)[C@@H]2CCCN2C(=O)CNC(=O)CNC(=O)[C@H](CC(N)=O)NC(=O)[C@H](CCCCN)NC(=O)[C@H](CC(C)C)NC(=O)[C@H](Cc2c[nH]c3ccccc23)NC(=O)[C@H](CCC(=O)O)NC1=O (HELM PEPTIDE1{H.S.Q.G.T.F.T.S.D.L.S.K.Q.M.D.S.R.R.A.Q.C.F.I.E.W.L.K.N.G.G.P.S.S.G.C.P.P.P.S.[am]}|CHEM1{[c1cc(C[*:1])cc(C[*:2])c1]}$PEPTIDE1,CHEM1,21:R3-1:R1|PEPTIDE1,CHEM1,35:R3-1:R2$$$V2.0)	0.0249	–
